The results in this text go back to publication PMC9257745 (Molecular Pharmaceutics, 2022).

For one data set, the system named is trypsin. Put plainly: Tryptic digestion assay. The following applies: pH 8. Format: in vitro ADME. Put shortly:
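Peptide at 150 μM incubated with trypsin (substrate:enzyme 5000:1) at 37 °C in 100 mM Tris–HCl, pH 8.0. Aliquots taken at intervals and quenched with 1 M HCl. Remaining peptide measured by RP-HPLC and plotted as natural log against time, n = 3.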

The subject of the next data set is healthy ddy mice. Description: Hypoglycemic effect, blood glucose after subcutaneous administration to mice. Format: in vivo, mouse. Particulars: 38 μg/kg insulin, 16 h-fasted healthy male ddy mice, mean ± S.E of 4–7 experiments.
Data set [1] deals with albumin of cynomolgus monkey (Macaca fascicularis, UniProt A2V9Z4). Format: binding. Particulars: yeast-displayed peptide, biotinylated SA, streptavidin-APC, flow cytometer. The gist of the method:
(§1)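 Yeast grown in SDCAA at 30 °C for 16 h, then in SG/RCAA at 20 °C for 24 h to display the peptide. Cells labelled 1 h with mouse anti-FLAG and biotinylated albumin, washed in PBST, then stained 1 h with Alexa-488 goat anti-mouse IgG (display) and streptavidin-APC (albumin binding). Fluorescence read by flow cytometry.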

A further data set deals with albumin of rat (Rattus norvegicus, UniProt P02770). Put plainly: FACS binding specificity of peptide-displayed yeast cells, rat albumin. Particulars: biotinylated SA, streptavidin-APC, flow cytometer. The gist of the method: as §1
Sequence of albumin of rat (P02770 25-608): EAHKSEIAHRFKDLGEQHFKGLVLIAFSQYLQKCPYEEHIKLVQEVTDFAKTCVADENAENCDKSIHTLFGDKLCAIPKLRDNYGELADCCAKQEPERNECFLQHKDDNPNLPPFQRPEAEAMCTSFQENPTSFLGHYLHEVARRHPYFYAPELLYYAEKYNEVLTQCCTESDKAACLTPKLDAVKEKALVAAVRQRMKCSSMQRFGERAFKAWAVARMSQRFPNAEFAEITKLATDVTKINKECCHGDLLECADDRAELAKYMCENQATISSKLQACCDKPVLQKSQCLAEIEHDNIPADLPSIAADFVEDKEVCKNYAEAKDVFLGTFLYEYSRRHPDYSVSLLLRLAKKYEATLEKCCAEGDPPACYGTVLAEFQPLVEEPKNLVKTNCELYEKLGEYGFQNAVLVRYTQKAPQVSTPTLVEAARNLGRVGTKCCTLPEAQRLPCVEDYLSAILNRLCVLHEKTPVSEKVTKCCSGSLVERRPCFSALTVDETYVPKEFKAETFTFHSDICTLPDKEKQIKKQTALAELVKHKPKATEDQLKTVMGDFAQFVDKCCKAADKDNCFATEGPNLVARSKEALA
(In general: Flow cytometry measures light scatter and fluorescence of single cells or particles in a stream.)

The next data set has as its target fatty acid-free HSA (Homo sapiens, UniProt P02768). Put plainly: SPR binding to immobilized HSA. The following applies: fatty acid-free HSA immobilized on CM5 sensor chip. For orientation: In SPR one partner is held on a chip, and binding of the other changes the refractive index at the surface.
In the next data set the target is human SA (HSA) (Homo sapiens, UniProt P02768). Description: FACS binding specificity of peptide-displayed yeast cells, human albumin. The following applies: biotinylated SA, streptavidin-APC, flow cytometer. Put shortly: as §1
For another data set, the target named is mouse SA (MSA) (Mus musculus, UniProt P07724). Description: FACS binding specificity of peptide-displayed yeast cells, mouse albumin. Particulars: biotinylated SA, streptavidin-APC, flow cytometer. The gist of the method: as §1
Sequence of mouse SA (MSA) (P07724 25-608): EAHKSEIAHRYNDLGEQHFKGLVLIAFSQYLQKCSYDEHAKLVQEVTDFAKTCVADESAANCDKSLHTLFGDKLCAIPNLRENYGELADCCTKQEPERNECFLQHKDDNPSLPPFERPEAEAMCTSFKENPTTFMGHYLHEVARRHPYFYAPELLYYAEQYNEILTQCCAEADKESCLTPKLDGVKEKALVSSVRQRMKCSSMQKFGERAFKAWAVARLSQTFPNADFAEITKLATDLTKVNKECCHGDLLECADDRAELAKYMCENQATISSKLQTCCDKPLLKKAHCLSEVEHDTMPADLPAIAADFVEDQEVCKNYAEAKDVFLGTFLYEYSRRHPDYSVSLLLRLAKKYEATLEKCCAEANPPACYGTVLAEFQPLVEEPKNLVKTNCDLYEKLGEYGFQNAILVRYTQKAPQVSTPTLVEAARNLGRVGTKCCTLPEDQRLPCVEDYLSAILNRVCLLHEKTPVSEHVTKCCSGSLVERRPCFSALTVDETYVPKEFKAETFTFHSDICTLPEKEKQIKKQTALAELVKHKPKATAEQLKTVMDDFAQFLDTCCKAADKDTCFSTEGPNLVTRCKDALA

Bridge positions count the residues as written; N and C are the ends.

Sequence of albumin of cynomolgus monkey (A2V9Z4 25-608): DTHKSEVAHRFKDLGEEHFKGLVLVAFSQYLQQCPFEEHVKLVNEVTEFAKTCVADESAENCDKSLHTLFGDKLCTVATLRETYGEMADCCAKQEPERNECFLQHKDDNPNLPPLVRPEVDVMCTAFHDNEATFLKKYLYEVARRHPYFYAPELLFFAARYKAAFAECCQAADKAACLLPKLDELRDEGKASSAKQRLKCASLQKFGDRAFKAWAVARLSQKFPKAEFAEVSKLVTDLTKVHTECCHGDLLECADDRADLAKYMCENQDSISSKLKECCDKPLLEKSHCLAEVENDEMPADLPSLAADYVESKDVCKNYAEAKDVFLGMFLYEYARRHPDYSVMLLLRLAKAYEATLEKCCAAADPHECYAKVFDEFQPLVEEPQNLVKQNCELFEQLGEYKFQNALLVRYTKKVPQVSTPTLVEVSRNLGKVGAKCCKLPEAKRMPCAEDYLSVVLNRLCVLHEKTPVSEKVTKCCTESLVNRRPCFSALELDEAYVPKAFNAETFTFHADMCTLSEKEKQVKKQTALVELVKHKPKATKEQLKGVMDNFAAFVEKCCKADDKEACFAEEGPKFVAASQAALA

The term half-life denotes the time in which the quantity being followed falls by half. In the data set with trypsin, “Ac-ELAALEAELAALEGVNFGVVLFRGELAALKAKLAALKAY-NH2 (N-terminus assumed) [AY-VE-dS]” came in with a half-life at 150 μM of 56 ± 1 min.

insulin: Recombinant human insulin: the “Time of peak of hypoglycemic effect after administration” value with healthy ddy mice amounted to 1 h.

“Ac-GVNFGVVLFRGELAALKAKLAALKAY-NH2 (N-terminus assumed) [AY-VE-dN]” returned a half-life at 150 μM in the data set with trypsin of 6.3 ± 0.4 min.

A word on the Kd: it is the equilibrium constant for the complex coming apart. Consider “Ac-CAAELAALEAELAALEGVNFGVVLFRGELAALKAKLAALKAYC-NH2 (disulfide 1-43; N-terminus assumed) [AY-VE]”, for which the “Binding of yeast clone to albumin of cynomolgus monkey (FACS)” value in data set [1] is given as “no affinity”. Further, the “Binding of yeast clone to albumin of rat (FACS)” value on albumin of rat is reported as “no affinity”. Besides, on fatty acid-free HSA, the Kd worked out at 65 ± 39 nM. Moreover, on human SA (HSA), the “Binding of yeast clone to albumin of human (FACS)” value is reported as “affinity”. At mouse SA (MSA), the “Binding of yeast clone to albumin of mouse (FACS)” value is “affinity”. Also, the half-life at 150 μM in the data set on trypsin came out at 190 ± 10 min.
